Shown are actives, neighbours in structure and some others; about 2.8% of the full set was active somewhere.
CAL PDZ FP-1 – CAL PDZ (human) peptide binding inhibition; 0.92% of 300,000 active; inhibition, % at 24.9 µM; Q9HD26; purified CAL PDZ, TMR-peptide fluorescence polarization, 1 h;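 active means mean inhibition of at least 30% with at least half of replicates also reaching 30%; inconclusive means no clear call, values can overlap the other calls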;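 further: 0% = DMSO neutral control and 100% = excess unlabeled competitor peptide PRC23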
dFosB activator – enhances mouse delta FosB homodimer DNA binding. activation, % at 25 µM. purified delta FosB, TAMRA-CDK5 oligo fluorescence polarization; percent of positive-control signal above neutral wells. 0.99% of 340,000 active;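 active means mean activation above about 17%, with every replicate also reaching it, limit read from the data, passing the limit was not always enough; inconclusive means only one of the two conditions met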
SR-BI uptake up – enhances SR-BI lipid uptake from DiI-HDL; CHO ldlA[mSR-BI] cells, DiI-HDL uptake fluorescence, 3 h; 100 = double the neutral-control signal; activation, % at 12.5 µM; 0.096% of 320,000 active;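 active means mean replicate activation of at least 60% and every replicate at or above 60%; inconclusive means mean or all-replicate condition met, but not both; inactive means mean below 60% and not all replicates reaching 60%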;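 further: 0% = median plate neutral-control signal and 100% = twice that signal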
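Test system: SR-BI-overexpressing, LDLR-lacking CHO cells; Medium: Ham's F12 with 0.5% BSA, HEPES 25 mM, pH 7.4; Schedule: 3 h, 37 °C; Technique: bottom-read fluorescence, 550/595 nm.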
SR-BI HDL uptake – blocks mouse SR-BI lipid uptake from DiI-HDL. Q61009. ldlA[mSR-BI] CHO cells, DiI-HDL uptake fluorescence, 3 h. inhibition, % at 12.5 µM. 0.96% of 320,000 active. AID 488896;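 active means mean replicate inhibition of at least 70% and a set share of replicates each scoring 70 or more; inconclusive means meets just one of the two criteria; inactive means fails both criteria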;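 further: 0% = median of neutral control wells and 100% = median of positive control wells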
Target sequence (Q61009 whole entry, looked up): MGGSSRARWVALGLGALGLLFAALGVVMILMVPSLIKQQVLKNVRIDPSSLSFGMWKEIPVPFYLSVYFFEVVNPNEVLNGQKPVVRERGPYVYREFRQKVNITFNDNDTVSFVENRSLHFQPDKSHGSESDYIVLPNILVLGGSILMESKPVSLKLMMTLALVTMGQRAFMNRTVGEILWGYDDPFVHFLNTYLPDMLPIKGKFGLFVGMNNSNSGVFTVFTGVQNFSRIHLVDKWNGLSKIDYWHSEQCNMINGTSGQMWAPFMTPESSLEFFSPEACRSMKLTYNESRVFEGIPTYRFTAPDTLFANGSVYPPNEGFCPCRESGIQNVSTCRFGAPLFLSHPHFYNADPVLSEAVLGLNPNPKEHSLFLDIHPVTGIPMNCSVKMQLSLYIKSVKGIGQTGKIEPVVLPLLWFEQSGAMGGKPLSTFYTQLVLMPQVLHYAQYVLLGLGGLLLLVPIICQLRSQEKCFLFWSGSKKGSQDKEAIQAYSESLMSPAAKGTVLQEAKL
CAL PDZ FP-2 – blocks peptide binding to human CAL PDZ domain. Q9HD26. purified CAL PDZ, TMR-peptide fluorescence polarization, 1 h. inhibition, % at 20 µM. 0.02% of 330,000 active. AID 504414;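 active means highest replicate inhibition of at least 40%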;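 further: plate controls were DMSO neutral control wells for no effect and unlabeled competitor peptide control wells for full effect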
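Material: tagged CAL PDZ domain; buffer or medium: 25 mM sodium phosphate pH 7.4, 150 mM NaCl, TCEP, IgG, Thesit; compound dosing: single point, 20 µM; schedule: 1 h incubation at room temperature before polarization reading; measured by: FP readout, S and P plane fluorescence; read-out basis: percent inhibition from loss of millipolarization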
An asterisk follows results filed as active; ? = inconclusive; . = not tested or not shown.

SMILES	CAL PDZ FP-1	dFosB activator	SR-BI uptake up	SR-BI HDL uptake	CAL PDZ FP-2
COc1ccc(C(CC(=O)Nc2cc(C)ccn2)N2Cc3ccccc3C2=O)cc1 (centres undefined)	-4	-3	-2	2	-1
C=CCNc1nc(Nc2ccc([N+](=O)[O-])cc2)nc(N2CCCC2)n1	-3	62*	-76	76*	-2
CN(C1CCCCC1)S(=O)(=O)c1ccc2c(c1)CCC(=O)N2	11	-9	-14	14	0
O=C(N/N=C\c1c(O)ccc2ccccc12)c1cncc(Br)c1	-3	5	-143	143*	-2
O=S(=O)(N/N=C/c1ccc2c(c1)OCO2)c1ccc(Br)cc1	-2	-9	13	-13	-2
O=C(Cc1cccs1)N1CCN(S(=O)(=O)c2ccc(Br)cc2)CC1	-1	1	195*	-195	-2
Cc1ccc(C(=O)OCC(=O)N(CC(C)C)c2c(N)n(Cc3ccccc3)c(=O)[nH]c2=O)o1	-7	-5	8	-8	-2
COc1ccc(C)c2sc(N(CCN(C)C)C(=O)/C=C/c3cccs3)nc12	-6	78*	-17	17	-6
CN(Cc1ccccc1)C(=O)COC(=O)COc1ccc(C#N)cc1	-4	0	-1	1	-4
COc1cccc(-c2csc(NC(=O)Nc3ccccc3)n2)c1	-6	3	-77	77*	-3
COc1ccc(C(=O)Nc2cccc(/C(C)=N/NC(=O)c3ccc([N+](=O)[O-])c(C)c3)c2)cc1OC	5	0	-86	86*	-2
O=C(O)CNC(=O)c1ccccc1F	-1	3	37	-37	0
O=C(CSc1nnnn1-c1ccccc1)NCC1(N2CCOCC2)CCCCC1	-2	-5	.	-18	-1
O=C(CSc1ccccc1F)Nc1ccc(N2CCOCC2)cc1	.	-7	9	-9	0
Cc1cccc(NC(=O)C2CCCN(S(=O)(=O)c3ccc4[nH]c(=O)ccc4c3)C2)c1 (centres undefined)	.	45*	-4	4	-1
CCOC(=O)c1sc(/S(C)=N\S(=O)(=O)c2cccc(Cl)c2)c2c1CCC=C2 (centres undefined)	0	-7	-8	8	0
CCOCC(=O)NC1CCc2cc(OC(=O)COCC)c(OC)c(OC)c2-c2ccc(SC)c(=O)cc21 (centres undefined)	34*	-9	16	-16	0
O=C(c1nc2ccc(Cl)cn2c1CN1CCC(CO)CC1)N1CCc2ccccc2C1	38*	-12	17	-17	0
O=C(N/N=C/C1=C(N2CCOCC2)C(=C\c2ccccc2)/CC1)Nc1ccccc1	3	-19	-74	74*	-1
O=C(O)c1ccc(S(=O)(=O)c2ccc3c(c2)C(=O)N(NC(=O)c2ccc(O)cc2)C3=O)cc1	-1	-5	14	-14	0
CCN(CC)c1ccc(NC(=S)NC(=O)c2cccs2)cc1	.	-4	-21	21	0
CN(/N=C/c1ccccc1Cl)c1ncc(Cl)cc1C(F)(F)F	44*	2	-15	15	1
Cc1ccc(C2=NN(C(=O)c3cccs3)C(c3ccccc3O)C2)cc1 (centres undefined)	-3	9	-37	37	-1
CCOC(=O)c1ccc(NC(=O)Nc2ccc(OC)c(OC)c2)cc1	0	2	-13	13	-1
CC(C)(C)NC(=O)/C(=C\c1ccccc1F)NC(=O)c1ccc([N+](=O)[O-])cc1	70*	2	-1	1	-1
SMILES	CAL PDZ FP-1	dFosB activator	SR-BI uptake up	SR-BI HDL uptake	CAL PDZ FP-2
COC(=O)c1sccc1NC(=O)COc1cccc(C)c1	-6	-18	.	.	-4
Cc1ccccc1C(=O)OC1CCCN(C)C1 (centres undefined)	-1	-9	.	.	2
COc1cc(C(=O)NCC(=O)N/N=C/c2ccco2)cc(OC)c1OC	-4	2	-15	15	-2
COc1cccc(OC)c1NC(=O)C1CCCN1C(=O)Nc1cccc(Cl)c1 (centres undefined)	-1	0	9	-9	1
CCC(CC)NC(=O)Nc1ccc(C)cc1	-3	-4	.	.	-1
Cc1ccc(C(C)C)c(OC/C(O)=C(\C#N)c2nc3ccccc3[nH]2)c1	63*	1	-56	56	0
O=C(Nc1c2c(nn1-c1ccc([N+](=O)[O-])cc1)CS(=O)(=O)C2)c1ccccc1F	.	1	2	-2	0
N#CCOC(=O)C1CCN(S(=O)(=O)c2ccc3c(c2)OCCO3)CC1	-3	7	21	-21	-2
O=C1c2ccc(-c3ccc(Cl)c(C(F)(F)F)c3)cc2S(=O)(=O)c2cccc(C(=O)N3CCN(c4ccc(Cl)cn4)CC3)c21	-3	-3	-91	91*	0
CCN1C(=O)/C(=C/C=C2\N(CC)c3cc(S(=O)(=O)N(C)C)ccc3N2c2ccccc2)SC1=S	-2	91*	.	.	-4
COc1ccc(/C=N/Nc2cc(C)nc(-n3nc(C)cc3C)n2)cc1	28	-14	-50	50	-1
Cc1nn(CC(=O)Nc2ccc3c(c2)nc2n3CCN(C3CCCCC3)C2)c(=O)c2ccccc12	-3	27*	5	-5	0
Cc1cc(C(=O)COC(=O)C2=NNC(=O)CC2)c(C)n1-c1ccc(OC(F)F)cc1	-1	-13	-8	8	1
Cn1c(NCc2ccco2)nc2c1c(=O)n(Cc1ccc(Cl)c(Cl)c1)c(=O)n2C	76*	-4	-24	24	-1
CCOc1ccc2[nH]c(C(=O)N/N=C/c3ccccc3OC)cc2c1	-2	-6	-43	43	-1
COc1ccc(NC(=O)COC(=O)c2cc3c(s2)CCC3)cc1	-3	-1	14	-14	0
O=C1OC(c2ccccc2)(c2ccccc2)c2ccccc21	4	-8	-1	1	55*
CN(c1ccccc1)S(=O)(=O)c1cccc(NC(=O)C2CCCO2)c1 (centres undefined)	.	-1	-9	9	0
CC(=O)N1CCN(CCN(CC2C(C)C=C(C)CC2C)C(C)=O)CC1 (centres undefined)	-5	1	-10	10	0
O=C(NNS(=O)(=O)c1ccc(Br)cc1)c1cccs1	2	-2	15	-15	0
CC1Cc2ccccc2N1S(=O)(=O)c1cccc(C(=O)N2Cc3ccccc3CC2C(N)=O)c1 (centres undefined)	-1	-3	-53	53	0
Cc1nc(CN(C)C(=O)C2CCC(=O)N(CCc3cccc(F)c3)C2)cs1 (centres undefined)	57*	-3	-16	16	1
COc1ccc(C(=O)N/C(=C/c2cccs2)C(=O)NN)cc1OC	.	-3	-75	75*	0
Cc1sc2nc(COC(=O)c3cccc(S(=O)(=O)N(C)c4ccccc4)c3)[nH]c(=O)c2c1C	-5	-4	.	.	-1
CC(C)C(NC(=O)C12CC3CC(CC(C3)C1)C2)C(=O)N/N=C/C1=C(N2CCOCC2)C(=C\c2ccc([N+](=O)[O-])cc2)/CC1 (centres undefined)	-3	-8	-99	99*	-2
O=C(NNC(=O)c1cc(Cl)ccc1O)c1ccc(NS(=O)(=O)c2cccs2)cc1	3	-4	-119	119*	-1
